Consider 30 sequences from the array DNA melting data of Ke et al. (doi:10.1101/2024.01.08.574731).

The nature of data set [1]: folding enthalpy; higher = less favourable; fluorescence melt of hairpins on a sequencing array, two-state fit. The conditions noted are these: sodium 0.088 M. An outline of the steps:
(§1)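 Bootstrapped two-state fits yielded melting temperature and folding enthalpy for library hairpins. Cy3 fluorescence, with annealed Cy3 and quencher oligos, was imaged on a sequenced MiSeq flow cell in 50 mM Na-HEPES pH 8.0, 25 mM NaCl in 2.5 °C steps up to 60 °C, and normalised to pre-quench Cy3 and to control constructs. Four replicates were combined by inverse variance, and fitted temperatures were raised by 9.35 °C to match UV melts.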

Data set [2] can be described thus: melting temperature; fluorescence melt of hairpins on a sequencing array, two-state fit, raised by 9.35 °C to match UV melts. The conditions noted are these: sodium 0.088 M. An outline of the steps:
as §1

Regarding CGAGTCGGAAACGATCG (((.(((....)))))), in data set [1], the folding enthalpy is -27.4 kcal/mol. In addition, the Tm in data set [2] stood at 40.8 °C.

Take CGATAACGGAAACGTTCG (((..(((....)))))): the folding enthalpy in data set [1] was -16.1 kcal/mol. The Tm in data set [2] amounted to 35.6 °C.

CGATCGGAAACGAAATCG ((((((....)))..))): in data set [1], the folding enthalpy is -22.2 kcal/mol. In addition, the Tm in data set [2] was determined as 33.9 °C.

Regarding CGATCGGAAACGAATCG ((((((....))).))), the folding enthalpy in data set [1] is -34.7 kcal/mol. For the same sequence, the Tm in data set [2] worked out at 46 °C.

In the case of CGATCGGAAACGAGATCG ((((((....)))..))), in data set [1], the folding enthalpy was -28.4 kcal/mol. Moreover, the Tm in data set [2] amounted to 42.5 °C.

Take CGATCGGAAACGATATCG ((((((....)))..))): the folding enthalpy in data set [1] is -18.4 kcal/mol. The Tm in data set [2] worked out at 35.5 °C.

As for CGATCGGAAACGATTCG ((((((....))).))), in data set [1], the folding enthalpy was -24.9 kcal/mol. The Tm in data set [2] worked out at 43.7 °C.

For CGATCGGAAACGATTTCG ((((((....)))..))), the folding enthalpy in data set [1] is -20.4 kcal/mol. Moreover, in data set [2], the Tm stood at 30.2 °C.

Turning to CGATGCGGAAACGCGTCG (((.(((....))).))), the folding enthalpy in data set [1] is -47.4 kcal/mol. Also, in data set [2], the Tm was 62.1 °C.

For the sequence CGATGGAAACATCG (((((....))))), the folding enthalpy in data set [1] is -23.9 kcal/mol. The Tm in data set [2] was 52.6 °C.

In the case of CGATTCCGGAAACGGTCG (((..(((....)))))), the folding enthalpy in data set [1] was -27.7 kcal/mol. Also, in data set [2], the Tm turned out to be 36.2 °C.

As for CGATTCGGAAACGACTCG (((.(((....))).))), in data set [1], the folding enthalpy was -37.8 kcal/mol. Also, the Tm in data set [2] turned out to be 42.6 °C.

As for CGATTGCGGAAACGCTCG (((..(((....)))))), the folding enthalpy in data set [1] is -15.9 kcal/mol. In data set [2], the Tm was 33.5 °C.

For CGATTTCGGAAACGATCG (((..(((....)))))), the folding enthalpy in data set [1] was -9.46 kcal/mol. Further, the Tm in data set [2] worked out at 29.6 °C.

For the sequence CGCACCCGGAAACGGGCG (((..(((....)))))), in data set [1], the folding enthalpy was -12 kcal/mol. In addition, the Tm in data set [2] turned out to be 46.1 °C.

In the case of CGCACCGGAAACGGGCG (((.(((....)))))), the folding enthalpy in data set [1] is -25.2 kcal/mol. Moreover, the Tm in data set [2] amounted to 55.7 °C.

On to CGCACGGAAACGTCAGCG ((((((....)))..))), for which the folding enthalpy in data set [1] is -26.4 kcal/mol. In addition, the Tm in data set [2] came out at 42.7 °C.

As to CGCACGGAAACGTCTGCG ((((((....)))..))), in data set [1], the folding enthalpy is -23.8 kcal/mol. The Tm in data set [2] was 42.6 °C.

For the sequence CGCACGGAAACGTGAGCG ((((((....)))..))), the folding enthalpy in data set [1] was -14.8 kcal/mol. Besides, the Tm in data set [2] turned out to be 50.5 °C.

On to CGCACGGAAACGTGGGCG ((((((....)))..))), for which the folding enthalpy in data set [1] is -12.8 kcal/mol. For the same sequence, the Tm in data set [2] turned out to be 56.3 °C.

For the sequence CGCACGGAAACGTTCGCG ((((((....)))..))), in data set [1], the folding enthalpy is -22.7 kcal/mol. Also, the Tm in data set [2] is 41.1 °C.

As to CGCACGGAAACGTTTGCG ((((((....)))..))), the folding enthalpy in data set [1] is -29.5 kcal/mol. The Tm in data set [2] was 44.1 °C.

CGCAGACGGAAACGTGCG (((..(((....)))))): the folding enthalpy in data set [1] was -22.6 kcal/mol. The Tm in data set [2] worked out at 49.3 °C.

Consider CGCATCCGGAAACGGGCG (((..(((....)))))), for which the folding enthalpy in data set [1] was -26.7 kcal/mol. The Tm in data set [2] was determined as 46.9 °C.

On to CGCATCGGAAACGAGGCG (((.(((....))).))), for which the folding enthalpy in data set [1] is -44.1 kcal/mol. Further, the Tm in data set [2] stood at 61.4 °C.

Consider CGCATTCGGAAACGAGCG (((..(((....)))))), for which the folding enthalpy in data set [1] is -25.9 kcal/mol. Besides, the Tm in data set [2] was 36.9 °C.

For the sequence CGCCCGGAAACGGAAGCG ((((((....)))..))), in data set [1], the folding enthalpy was -30.8 kcal/mol. Moreover, in data set [2], the Tm was found to be 49.3 °C.

Consider CGCCCGGAAACGGGTGCG ((((((....)))..))), for which the folding enthalpy in data set [1] was -10.7 kcal/mol. The Tm in data set [2] came out at 57.5 °C.

As for CGCCCGGAAACGGTAGCG ((((((....)))..))), in data set [1], the folding enthalpy was -30.4 kcal/mol. In addition, in data set [2], the Tm was 50.9 °C.

CGCCCGGAAACGGTCGCG ((((((....)))..))): in data set [1], the folding enthalpy is -21.2 kcal/mol. The Tm in data set [2] was determined as 50.1 °C.
